Assay outcomes deposited in PubChem by several laboratories.
KCNK9 inh = blocks the human KCNK9 two-pore domain potassium channel; Q9NPC2; HEK293 KCNK9, FluxOR thallium flux fluorescence; hits give low values; B-score at 10 µM; 1.2% of 310,000 active; AID 488922;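 active = ratio B-score over 3 SD below the library mean, with starting fluorescence within 5 SD of its mean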;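 also: negative B-score means less thallium flux so channel inhibition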
Target sequence (Q9NPC2 whole entry, looked up, the tested form may be a part): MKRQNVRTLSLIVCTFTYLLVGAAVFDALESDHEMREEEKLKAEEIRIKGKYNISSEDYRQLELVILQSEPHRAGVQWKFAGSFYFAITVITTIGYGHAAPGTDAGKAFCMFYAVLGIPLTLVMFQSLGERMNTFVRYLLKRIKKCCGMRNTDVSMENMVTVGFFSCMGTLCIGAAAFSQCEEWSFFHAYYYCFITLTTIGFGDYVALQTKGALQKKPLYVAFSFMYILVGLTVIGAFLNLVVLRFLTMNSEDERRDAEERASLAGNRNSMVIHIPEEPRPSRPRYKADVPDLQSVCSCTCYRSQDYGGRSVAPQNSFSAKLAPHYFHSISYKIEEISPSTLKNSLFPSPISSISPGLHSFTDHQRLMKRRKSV
KCNK3 block = human KCNK3 channel inhibition, primary screen; 0.84% of 340,000 active; B-score at 10 µM; CHO-KCNK3 thallium flux, FluxOR fluorescence; hits give low values; AID 602410;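 active = B-score under library mean minus 4 SD, starting fluorescence ratio at most library mean plus 5 SD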;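 also: more negative B-score means stronger inhibition of thallium flux through KCNK3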
Target sequence (O14649 whole entry, looked up): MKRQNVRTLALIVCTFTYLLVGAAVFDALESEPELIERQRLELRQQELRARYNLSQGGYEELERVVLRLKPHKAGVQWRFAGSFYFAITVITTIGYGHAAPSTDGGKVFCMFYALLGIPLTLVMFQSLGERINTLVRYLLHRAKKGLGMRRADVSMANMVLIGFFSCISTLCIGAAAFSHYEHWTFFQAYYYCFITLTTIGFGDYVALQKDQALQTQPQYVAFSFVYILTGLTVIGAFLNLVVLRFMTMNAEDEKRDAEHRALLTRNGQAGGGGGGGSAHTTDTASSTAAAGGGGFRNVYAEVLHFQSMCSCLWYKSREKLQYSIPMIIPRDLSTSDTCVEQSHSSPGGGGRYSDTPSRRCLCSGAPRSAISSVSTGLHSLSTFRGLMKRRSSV
hERG rescue = hERG (human) protection from proarrhythmic block | Q12809 | CHO-hERG, FluxOR thallium flux, dofetilide IC70 present | activation (rescue from dofetilide block), less the hit threshold, % at 10 µM | 0.51% of 310,000 active;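 active = activation above the mean of controls blocked by dofetilide plus 5 SD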;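 also: thallium influx through hERG after potassium depolarization seen as dye fluorescence rise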
KCNQ1 act = potentiates or activates the human KCNQ1 potassium channel; 0.35% of 310,000 active; CHO-K1 KCNQ1, thallium flux FluxOR fluorescence; hits give high values; P51787; B-score at 10 µM; AID 2648;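 active = fluorescence ratio B-score, a plate-corrected score, at least three library SD, with initial intensity B-score within 5 SD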
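assay system = KCNQ1-transfected CHO-K1 cells | medium = assay buffer with matched DMSO | probe or stimulus = depolarizing K+/Tl+ stimulus, K2SO4 and Tl2SO4 each 12.5 mM in 5x stock | dosing = single dose | incubation = dye 90 min, compound 20 min, room temperature | detection = kinetic FluxOR fluorescence, 10 s baseline plus 110 s post-stimulus | evaluation = ratio B score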
KCNQ1 block = blocks the human KCNQ1 potassium channel; P51787; CHO-K1 KCNQ1, FluxOR thallium flux fluorescence; hits give high values; B-score at 10 µM; 1.3% of 310,000 active;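 active = compounds whose thallium flux B-score, printed positive for inhibition, exceeds three library SD while starting fluorescence stays within three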;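 also: channel opened by potassium depolarization with thallium stimulus after 20 min compound exposure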
KCC2 mod = modulators of human KCC2 chloride dependent transport. Q9H2X9. KCC2 cells, thallium flux FluoZin-2 fluorescence. B-score of Tl+ flux slope (higher = more flux/activation; lower = inhibition) at 10 µM. 2.2% of 190,000 active. AID 1456;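 active = thallium flux slope and its plate-corrected score both differing from the plate sample mean at a set confidence after two filtering rounds, in either direction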;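 also: slope of fluorescence scaled to starting intensity during 10 to 20 s after thallium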
KCC2 sec1 = KCC2 (human) modulation, secondary assay; shares compounds with KCC2 mod; HEK293-KCC2, thallium flux, FluoZin2 fluorescence; hits give high values; normalised thallium flux (F/F0 slope) at 10 µM; 15% of 3,700 active; AID 1713;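 active = thallium flux slope above the same plate's solvent-only control mean plus 3 SD; inconclusive = the two replicate wells disagree; inactive = no significant difference from solvent-only control wells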
KCC2 bumet counter = thallium flux persisting under bumetanide in KCC2 cells, counter-screen secondary assay | shares compounds with KCC2 mod | HEK293-KCC2 + bumetanide/ouabain, thallium flux FluoZin2; hits give high values | normalized thallium flux at 10 µM | 49% of 3,700 active | AID 1714;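 active = thallium entry rate above the same plate's blocked-transporter control wells by more than 3 SD; inconclusive = the two repeat wells disagree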;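 also: raw slope of fluorescence over initial fluorescence between 10 and 20 s after thallium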
KCC2 secondary2 = confirmation of human KCC2 transport modulators; shares compounds with KCC2 mod; HEK293-KCC2, thallium flux FluoZin2 fluorescence; actives lie on both sides; F/F0 rise rate, 10–20 s post-thallium; normalized thallium flux at 10 µM; 23% of 3,700 active; AID 1715;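 active = thallium flux slope more than 3 SD above or below the plate's solvent-only control mean, mostly below; inconclusive = the two repeat wells disagreed; inactive = no significant shift from solvent-only controls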;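 also: raw slope with 0.1% DMSO as baseline and bumetanide as block control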
HEK293 Tl flux = parental HEK flux effect, counter-screen. 46% of 3,700 active. thallium flux rate (normalised fluorescence) at 10 µM. HEK293 parental cells, thallium flux FluoZin2, ouabain; baseline-ratio fluorescence slope, 10–20 s after thallium. AID 1716. shares compounds with KCC2 mod;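 active = thallium flux rate significantly above the same plate's solvent-only control wells, beyond their mean plus 3 SD; inconclusive = the two replicate wells gave conflicting results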
KCC2 retest ouab = confirmation of human KCC2 modulators with ouabain. shares compounds with KCC2 mod. HEK293-KCC2, thallium flux FluoZin2 fluorescence; bidirectional: low = inhibitor, high = activator. raw Tl+ flux slope (below DMSO = inhibition, above = activation) at 10 µM. 48% of 3,700 active;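 active = thallium flux slope beyond 3 SD from same-plate DMSO control mean in most replicates, usually higher, sometimes lower; inconclusive = repeat tests gave conflicting results; inactive = no significant difference from controls in most replicates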;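 also: slope of initial-normalized fluorescence between seconds 10 and 20 after thallium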
HEK293 Tl flux2 = counter-screen for KCC2 modulators: effect in parental HEK293 cells | shares compounds with KCC2 mod | 33% of 3,700 active | thallium flux FluoZin-2 fluorescence slope | AID 1718 | thallium flux slope at 10 µM;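 active = thallium flux slope above the same plate's solvent-control mean plus 3 SD in both duplicate wells; inconclusive = duplicate wells that disagreed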;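 also: run without ouabain in cells lacking the KCC2 cotransporter; slope of fluorescence scaled to its starting value between 10 and 20 s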
The depositor's hits bear a star; i = inactive; ? = inconclusive; / = no result shown. Most compounds without a hit are left out; they make up all but 4.1% or so of the library.

SMILES	KCNK9 inh	KCNK3 block	hERG rescue	KCNQ1 act	KCNQ1 block	KCC2 mod	others
CN(C)c1ccc(/C=C/C=C/c2sc3ccccc3[n+]2C)cc1	i	i	-18	i	i	0.099
O=C(CCCN1CCC2(CC1)C(=O)NCN2c1ccccc1)c1ccc(F)cc1	i	i	-15	23*	i	-0.0068
Cc1cc[n+](Cc2ccccc2)cc1	i	i	-2	i	i	/
CC(C)CCn1c(=O)c(C(=O)Nc2ccccc2S(N)(=O)=O)c(O)c2ccccc21	i	i	-9	i	i	6.6*
O=C(C1CCN(c2nc3ccc(Br)cc3s2)CC1)N1CCC2(CC1)OCCO2	i	i	-9	i	i	-5.1*	KCC2 sec1=0.0076;KCC2 bumet counter=0.0054;KCC2 secondary2=0.027*;HEK293 Tl flux=0.0071;KCC2 retest ouab=0.019*;HEK293 Tl flux2=0.01
O=[N+]([O-])c1ccc(-[n+]2c(-c3ccccc3)cc(-c3ccccc3)cc2-c2ccccc2)cc1	i	i	-10	i	i	/
C[n+]1c(-c2ccccc2)cc(-c2ccc(O)cc2)cc1-c1ccccc1	i	i	-23	i	i	-0.47
O=C1NC(=O)N(c2ccc(Cl)cc2)C(=O)/C1=C/c1coc2ccc(O)cc2c1=O	i	i	-16	i	i	-4.6*
Cc1cccc(NP(=O)(Oc2ccccc2F)Oc2ccccc2F)c1	-7.2*	i	-27	i	i	0.022
CCOc1ccc(-c2cc(C)[n+](CCc3ccc(OC)c(OC)c3)c(-c3ccc(OCC)cc3)c2)cc1	i	i	-28	i	10*	/
CCn1c(O)c(C=NCCN2CCOCC2)c(=O)[nH]c1=S	i	i	0	i	i	0.72
COC(=O)C(C)Oc1cc(C)cc2oc(=O)c3c(c12)CCC3 (configuration not stated)	i	i	-4	i	i	-0.48
Cc1ccc(C(=O)COC(=O)Cc2ccccc2)cc1	i	i	1	i	i	/
Cc1ccc(S(=O)(=O)Nc2cc(C(=O)N3CCC4(CC3)OCCO4)ccc2N2CCCCC2)cc1	i	i	-6	i	i	/
O=C1NC(=O)C2(Cc3c(nc4ccccn4c3=O)N3CCCCCC32)C(=O)N1Cc1ccccc1 (configuration not stated)	/	i	/	/	/	-4*	KCC2 sec1=0.0063;KCC2 bumet counter=0.0051;KCC2 secondary2=?;HEK293 Tl flux=0.0051*;KCC2 retest ouab=0.016*;HEK293 Tl flux2=0.0085
CC(C)CCP(=O)(O)c1ccccc1	i	i	-7	i	i	8.3*	KCC2 sec1=0.012;KCC2 bumet counter=0.0065;KCC2 secondary2=0.035;HEK293 Tl flux=0.008;KCC2 retest ouab=0.023;HEK293 Tl flux2=0.011
COc1cc(/C=C/C(=O)c2c(O)n(CCc3ccccc3)c(=O)[nH]c2=O)ccc1O	i	i	-8	i	i	-6.4*	KCC2 sec1=?;KCC2 bumet counter=-0.0096*;KCC2 secondary2=0.034;HEK293 Tl flux=0.0013*;KCC2 retest ouab=0.004*;HEK293 Tl flux2=?
CC(C)n1c(O)c(C2c3cc(Cl)ccc3Oc3[nH]c(=O)n(C(C)C)c(=O)c32)c(=O)[nH]c1=O (configuration not stated)	i	i	-24	i	i	/
Cc1ccccc1-n1c(C)nc2sccc2c1=O	i	i	-7	i	i	/
CCCC(=O)Nc1cc(C(=O)N2CCC3(CC2)OCCO3)ccc1S(=O)(=O)c1ccc(C)cc1	i	i	-7	i	i	-5.2*	KCC2 sec1=0.0097;KCC2 bumet counter=0.006;KCC2 secondary2=0.033;HEK293 Tl flux=0.0073;KCC2 retest ouab=0.022;HEK293 Tl flux2=0.01
O=C(COc1ccc(Cl)cc1)N1CCN(Cc2ccccc2)CC1	i	i	-2	i	i	/	KCC2 sec1=?;KCC2 bumet counter=0.0055;KCC2 secondary2=0.029;HEK293 Tl flux=0.007;KCC2 retest ouab=0.025*;HEK293 Tl flux2=0.01
O=C1NC(=O)C(Cc2ccccc2)(Cc2ccccc2)C(=O)N1Cc1ccccc1	/	i	/	/	/	/
COc1ccc(CN2CCN(Cc3ccccc3)CC2)c(OC)c1	i	i	-9	i	i	5.4*	KCC2 sec1=0.008;KCC2 bumet counter=0.0059;KCC2 secondary2=0.03;HEK293 Tl flux=0.0062;KCC2 retest ouab=0.02;HEK293 Tl flux2=0.0088
Cc1c(Cl)cccc1NC(=S)N1CC2CC(C1)c1cccc(=O)n1C2 (configuration not stated)	i	i	-4	30*	i	0.4
O=C1NC(=O)N(c2ccccc2)C(=O)/C1=C/c1coc2ccc(O)cc2c1=O	i	i	-14	i	i	-4.8*	KCC2 sec1=0.007;KCC2 bumet counter=0.0042;KCC2 secondary2=0.028;HEK293 Tl flux=0.0058*;KCC2 retest ouab=0.014*;HEK293 Tl flux2=0.0088
SMILES	KCNK9 inh	KCNK3 block	hERG rescue	KCNQ1 act	KCNQ1 block	KCC2 mod	others
CCOc1cccc(CNCCc2c(C)[nH]c3ccc(OC(F)(F)F)cc23)c1O	i	i	-21	i	12*	/
CS(=O)(=O)N1CCN(C(=N)N[N+](=O)[O-])CC1	i	i	-8	i	i	0.41
CC(=O)Nc1cc(C(=O)N2CCC3(CC2)OCCO3)ccc1S(=O)(=O)c1ccc(Cl)cc1	i	i	-7	i	i	-6.4*	KCC2 sec1=0.0077;KCC2 bumet counter=0.0053;KCC2 secondary2=0.03;HEK293 Tl flux=0.0085;KCC2 retest ouab=0.019;HEK293 Tl flux2=0.012
O=C(c1cc2c(s1)-c1ccccc1OC2)N1CCC2(CC1)OCCO2	i	i	-15	i	i	-4.1*	KCC2 sec1=0.0072;KCC2 bumet counter=0.0052;KCC2 secondary2=0.026*;HEK293 Tl flux=0.0078;KCC2 retest ouab=?;HEK293 Tl flux2=0.012
NS(=O)(=O)c1nc[nH]c1[N+](=O)[O-]	/	i	/	/	/	/
CC(=O)Nc1cc(C(=O)N2CCC3(CC2)OCCO3)ccc1S(=O)(=O)c1ccc(C)cc1	i	i	-12	i	i	/
Cc1cnc(-n2c(=S)[nH]c3ccccc3c2=O)s1	/	i	/	/	/	/
CC/C(=N\NC(=O)c1ccccc1)c1c(O)n(C2CCCCC2)c(=O)[nH]c1=O	i	i	-14	i	7*	/
O=c1[nH]c(=S)[nH]c(O)c1N=Nc1ccc(SC(F)F)cc1	i	i	-4	i	i	42*	KCC2 sec1=0.008;KCC2 bumet counter=0.072*;KCC2 secondary2=?;HEK293 Tl flux=0.041*;KCC2 retest ouab=0.087*;HEK293 Tl flux2=0.012*
CC(=O)C1CCC2C3CCC4CC(O)CCC4(C)C3C(O)CC12C (configuration not stated)	/	i	/	/	/	/
Cc1ccccc1C1=NCC(=O)N(CC(=O)NCc2ccco2)c2sc3c(c21)CCCC3	/	i	/	/	/	-0.18
